NF-kB expr up: raises NF-kB expression in human neuronal cells; fold change at 12.5 µM; NF-kB reporter expression; stronger effect = higher value; actives 1.6% (n = 190,000); in the data active = fold change above about 3.3
STAT3 inh-1: STAT3 signaling inhibition; U3A cells, IL-6 STAT3-luciferase reporter, luminescence; host cell line lacks STAT1; inhibition, % at 5.5 µM; actives 0.89% (n = 190,000);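 active = inhibition above the mean inhibition across all screened compounds plus 3 SD, cut at about 44% in these data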;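 note: 0% = DMSO only wells and 100% = 100 µM nifuroxazide control wells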
APP 5'UTR act: APP 5'UTR luciferase reporter activation; activation, % at 2 µM; SH-SY5Y APP 5'UTR luciferase reporter, luminescence; zero percent = DMSO vehicle wells; AID 1276; actives 1% (n = 190,000);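 active = activation above a set limit, based on mean plus 3 SD of controls, cut at about 140% in these data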
STAT1 act-1: increases IFN-gamma driven STAT1 reporter signal; NIH 3T3 STAT1-luciferase reporter, luminescence; 100% = IFN-gamma alone, no compound; activation (% of control), % at 5.5 µM; actives 2.6% (n = 200,000); AID 932;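 active = activation above the screen-wide mean activation plus 3 SD, cut at about 130% in these data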;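 note: raw ratio to IFN-gamma control signal so 100% means no change and 0% no light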
STAT3 act-1: activators of IL-6 induced STAT3 signaling. U3A cells, IL-6 STAT3-luciferase reporter, luminescence; 100% = signal with IL-6 EC80 alone. actives 0.91% (n = 190,000). activation (% of control), % at 5.6 µM;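 active = activation above the screen-wide mean of compound activation plus 3 SD, cut at about 130% in these data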;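 note: 0% = background luminescence of wells with medium and substrate only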
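Material: STAT3-luciferase reporter U3A cells. Controls: IL-6-treated wells, 100% activation. Read-out: % activation versus median of IL-6-stimulated wells. Probe or stimulus: IL-6 stimulus at 33 ng/mL final. Timing: compound 1 h, then IL-6 6 h at 37 °C. Signal: reporter luminescence signal.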
STAT1 blocker: reduces IFN-gamma driven STAT1 reporter signal | NIH 3T3 STAT1-luciferase reporter, luminescence | inhibition, % at 5.5 µM | actives 0.35% (n = 200,000) | AID 920;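 active = inhibition above a set limit, the mean inhibition across all tested compounds plus 3 SD, cut at about 34% in these data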;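 note: 0% = IFN-gamma with DMSO and 100% = IFN-gamma with 300 µM nifuroxazide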
STAT3 inh-2: confirmation of STAT3 signaling inhibitors | shares compounds with STAT3 inh-1 | U3A cells, IL-6 STAT3 luciferase reporter, luminescence; cell line lacks STAT1 | inhibition, % at 5.7 µM | actives 45% (n = 1,200);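 active = inhibition above the hit cutoff computed for the primary STAT3 screen, cut at about 44% in these data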;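 note: 0% = IL-6 plus DMSO and 100% = IL-6 plus nifuroxazide control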
NFkB inh STAT3ct: inhibits NF-kappaB, counter-screen to STAT3 inhibitors. shares compounds with STAT3 inh-1. HEK293T NF-kB luciferase reporter, TNF-alpha induced. inhibition, % at 5.7 µM. actives 36% (n = 1,200);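 active = inhibition above the mean of solvent-only control wells plus 3 SD, cutoff set per campaign, cut at about 13% in these data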;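 note: 0% = TNF-alpha with DMSO and 100% = TNF-alpha with MG high control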
STAT1 inh 2: counter-screen for STAT3 inhibitors: STAT1 inhibition; actives 27% (n = 1,200); NIH 3T3 STAT1-luciferase reporter, IFN-gamma induced, luminescence; shares compounds with STAT3 inh-1; inhibition, % at 5.7 µM;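 active = inhibition above the mean plus 3 SD of solvent-only control wells, limit set per screening run, cut at about 16% in these data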;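 note: 0% = DMSO with IFN-gamma and 100% = nifuroxazide control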
STAT3 act-2: STAT3 activation, confirmation assay; potentiation (% of control), % at 5.7 µM; actives 64% (n = 1,200); U3A STAT3-luciferase reporter, IL-6 potentiation, luminescence; U3A cells lack STAT1; 100 means same as IL-6 alone; AID 1267; shares compounds with STAT3 act-1;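 active = percent activation of the STAT3 luciferase reporter above a set limit taken from the earlier primary screen, cut at about 130% in these data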;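 note: 0% = background signal of medium plus substrate and 100% = median of IL-6 with DMSO wells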
NFkB act STAT3ct: NF-kappaB activation in STAT3 activator counter-screen; shares compounds with STAT3 act-1; human cells, NF-kappaB reporter activation; activation (% of control), % at 5.7 µM; actives 11% (n = 1,200); AID 1309; in the data active = activation above about 120%;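 note: reporter induced by TNF-alpha stimulation; 100% = median of stimulated DMSO wells and 0% = no signal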
STAT1 act-2: activates STAT1, counter-screen to STAT3 activators. NIH 3T3 STAT1-luciferase reporter, IFN-gamma, luminescence. actives 13% (n = 1,200). shares compounds with STAT3 act-1. activation (% of control), % at 5.7 µM;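 active = activation above the solvent-only control well mean plus 3 SD, set per screening run, cut at about 120% in these data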;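 note: 100% = IFN-gamma with DMSO median signal so 100% means no change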
* = called active by the depositor; · = no result given. This is a sample that favours compounds with a hit; in the whole collection about 4.9% have one here.

SMILES | NF-kB expr up | STAT3 inh-1 | APP 5'UTR act | STAT1 act-1 | STAT3 act-1 | STAT1 blocker | STAT3 act-2 | NFkB act STAT3ct | STAT1 act-2 | others
Cc1cc(C)c(S(=O)(=O)NCC2CCC(C(=O)N3CCC4(CC3)OCCO4)CC2)c(C)c1 (centres undefined) | 1.1 | 12 | 10 | 94 | 93 | 7 | · | · | ·
Cc1ccc[n+](CC(O)Cn2c3ccccc3c3ccccc32)c1 (centres undefined) | 1.1 | 5 | 1 | 94 | 94 | 8 | · | · | ·
O/N=C/c1c[nH]c2ccccc12 | 1.1 | -27 | -4 | 98 | 127 | 2 | · | · | ·
Cc1nn(Cc2ccccc2)c(C)c1C(=O)OCC(=O)Nc1ccccc1SCC#N | 1.1 | -34 | 17 | 90 | 138* | 11 | 118 | 106 | 91
CCCCN1C(=O)NC(=O)C2(Cc3c(nc4ccccn4c3=O)N3CCc4ccccc4C32)C1=O (centres undefined) | 0.54 | -44 | 7 | 101 | 142* | -1 | 143* | 106 | 103
COP(=O)(OC)C(NC(C)=O)C(Cl)(Cl)Cl (centres undefined) | 1.1 | 4 | -16 | 102 | 102 | -5 | · | · | ·
CC(C)(C)n1cc(C(=O)c2ccc3ccccc3c2O)cn1 | 1.5 | 65* | 212* | 72 | 47 | 30 | · | · | · | STAT3 inh-2=13;NFkB inh STAT3ct=-32;STAT1 inh 2=-133
CCN(CC)c1ccc(CNCCc2ccccc2F)cc1 | 1.2 | 3 | 1 | 95 | 101 | 2 | · | · | ·
COC(=O)C(O)(c1ccc(N(C)C(=O)c2cccs2)cc1)C(F)(F)F (centres undefined) | 1.4 | 21 | -8 | 82 | 84 | 18 | · | · | ·
CN[C@H]1C[C@H]2O[C@@](C)([C@H]1OC)n1c3ccccc3c3c4c(c5c6ccccc6n2c5c31)C(=O)NC4 | 0.12 | 104* | -95 | 92 | 11 | 9 | · | · | · | STAT3 inh-2=105*;NFkB inh STAT3ct=96*;STAT1 inh 2=26*
O=C(c1ccc(Br)cc1)C12CN3CN(CN(C3)C1)C2 | 14* | 5 | 24 | 103 | 97 | -5 | · | · | ·
CCCC/C(=N\O)c1c[nH]c2ccccc12 | 1.2 | -40 | -6 | 90 | 141* | 10 | 155* | 110 | 103
COc1cccc(C2CC3C(=O)C=CC2N3Cc2ccccc2)c1 (centres undefined) | 1.5 | 5 | -5 | 97 | 98 | 3 | · | · | ·
Cn1cccc1/C=C1\C(=O)NC(=O)N(Cc2ccco2)C1=O | 1.8 | -44 | 6 | 112 | 146* | -15 | 118 | 110 | 103
COc1ccc(/C=C2/C(=O)NC(=O)N(Cc3ccco3)C2=O)cc1 | 1 | 2 | 5 | 95 | 103 | 4 | · | · | ·
CN(C)C(=O)Oc1ccc(OC(=O)N(C)C)cc1 | 1.1 | 3 | 11 | 98 | 102 | 2 | · | · | ·
COc1ccc(-c2nc3ccccc3c(=O)n2-c2ccc(OC)cc2)cc1 | 0.91 | 3 | 10 | 91 | 101 | 7 | · | · | ·
c1ccc2[nH]c(CCNC3CCCCC3)nc2c1 | 1.3 | -38 | 2 | 100 | 137* | 0 | 116 | 106 | 102
C[C@H]1O[C@@H](O[C@H]2[C@@H](O)C[C@H](O[C@H]3[C@@H](O)C[C@H](O[C@H]4CC[C@@]5(C)[C@H](CC[C@@H]6[C@@H]5CC[C@]5(C)[C@@H](C7=CC(=O)OC7)CC[C@]65O)C4)O[C@@H]3C)O[C@@H]2C)C[C@H](O)[C@@H]1O | 0.82 | 83* | -94 | 109 | 29 | -10 | · | · | · | STAT3 inh-2=81*;NFkB inh STAT3ct=-7;STAT1 inh 2=-2
CN1C2CCC1CC(OC(=O)c1ccc(Cl)cc1)(C(=O)O)C2 (centres undefined) | 1.1 | -12 | 6 | 102 | 109 | -2 | · | · | ·
CCCCCCn1c(O)c(C=NC2CCN(Cc3ccccc3)CC2)c(=O)[nH]c1=O | 0.53 | 33 | -20 | 108 | 72 | -5 | · | · | ·
COc1ccc2c(c1)CC1(CN2C)C(=O)NC(=O)N(c2ccc(F)cc2)C1=O (centres undefined) | 1.1 | -58 | 20 | 99 | 150* | 1 | 134* | 104 | 108
CCCCn1c(=O)c(C(=O)Nc2ccccc2)c(O)c2ccccc21 | 1.1 | -61 | -20 | 103 | 154* | -5 | 161* | 107 | 102
CN1CCCC(C(=O)c2ccc(Cl)cc2)C1 (centres undefined) | 0.94 | -11 | 2 | 98 | 113 | 1 | · | · | ·
CC1CCC[C@H](O)CCCCCc2cc(O)cc(O)c2C(=O)O1 (some centres undefined) | 1 | 15 | -4 | 96 | 89 | 4 | · | · | ·
SMILES | NF-kB expr up | STAT3 inh-1 | APP 5'UTR act | STAT1 act-1 | STAT3 act-1 | STAT1 blocker | STAT3 act-2 | NFkB act STAT3ct | STAT1 act-2 | others
Cc1ccc(-c2nc(N(C)C3CCN(C)CC3)c3ccccc3n2)cc1 | 0.97 | -76 | 1 | 99 | 172* | 1 | 155* | 99 | 97
Cn1cccc1CN1CCN(C(=O)COc2ccccc2)CC1 | 0.96 | 4 | 11 | 102 | 104 | -2 | · | · | ·
C=CCN(CC=C)Cc1c[nH]c2ccccc12 | 1.2 | -46 | 12 | 100 | 147* | 0 | 134* | 107 | 84
CC(=Nc1c(C)n(C)n(-c2ccccc2)c1=O)c1c(O)n(Cc2ccccc2)c(=O)[nH]c1=O | 0.99 | -57 | 18 | 104 | 156* | -4 | 128 | 107 | 105
CSc1ccc(C(=O)C2CCCN(Cc3cc4ccccc4[nH]3)C2)cc1 (centres undefined) | 1.1 | -49 | 0 | 80 | 141* | 22 | 149* | 101 | 88
COc1ccc2c(c1)CC1(CN2C)C(=O)NC(=O)N(c2ccc(C)cc2)C1=O (centres undefined) | 1 | -13 | -2 | 98 | 117 | 3 | · | · | ·

Source: PubChem BioAssay
